Activity calls are given as the source filed them. No cut-off for these calls is given here.
Key:
[1] = test system: Epidermal growth factor receptor (Homo sapiens), P00533 [G719C]; assay: Inhibition of EGFR G719C mutant (unknown origin) expressed in expressed in Escherichia coli BL21 at 1 uM incubated for 1 hr by Eurofins-KinomeScan assay relative to control
[2] = target: T1, Tyrosine-protein kinase BTK (Homo sapiens, UniProt Q06187); conditions: OCILY7, dose 500.0 nM, time 1.0 hrs
[3] = test system: Epidermal growth factor receptor (Homo sapiens), P00533 [T790M]; assay: Inhibition of EGFR T790M mutant (unknown origin) expressed in expressed in Escherichia coli BL21 at 1 uM incubated for 1 hr by Eurofins-KinomeScan assay relative to control
[4] = test system: Epidermal growth factor receptor (Homo sapiens), P00533 [L861Q]; assay: Inhibition of EGFR L861Q mutant (unknown origin) expressed in expressed in Escherichia coli BL21 at 1 uM incubated for 1 hr by Eurofins-KinomeScan assay relative to control
[5] = test system: Epidermal growth factor receptor (Homo sapiens), P00533 [G719S]; assay: Inhibition of EGFR G719S mutant (unknown origin) expressed in expressed in Escherichia coli BL21 at 1 uM incubated for 1 hr by Eurofins-KinomeScan assay relative to control
[6] = target: T1, Tyrosine-protein kinase BTK; conditions: OCILY7, dose 500.0 nM, time 1.0 hrs; remark: listed apart in the source
[7] = target: T1, Tyrosine-protein kinase BTK; conditions: OCILY7, dose 500.0 nM, time 1.0 hrs; remark: listed apart in the source
[8] = target: T1, Tyrosine-protein kinase BTK; conditions: OCILY7, dose 500.0 nM, time 1.0 hrs; remark: listed apart in the source
TMD8 [9] = assay: Induction of apoptosis in human TMD8 cells assessed as necrotic cells at 1000 nM incubated for 72 hrs by Annexin-V/PI staining based flow cytometry (reference value: 3 %); assay type: functional
TMD8 [10] = assay: Downregulation of CYP1A1 gene expression in human TMD8 cells at 1 uM incubated for 8 hrs by RNA-sequencing analysis; assay type: functional, cell-based
In short: (§1)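 TMD8 cells (RPMI-1640, 10% FBS, glutamine) exposed to compound at 1 μM or DMSO for 8 h. Total RNA extracted and analysed by RNA-seq. Differential expression called against DMSO at FDR < 0.01 with |log2FC| > 0.5.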

TMD8 [11] = assay: Induction of necroptosis in human TMD8 cells assessed as upregulation of RIPK1 gene expression at 1 uM incubated for 8 hrs by RNA-sequencing analysis; assay type: functional, cell-based; in short: as §1
TMD8 [12] = assay: Induction of apoptosis in human TMD8 cells assessed as early apoptotic cells at 10 nM incubated for 72 hrs by Annexin-V/PI staining based flow cytometry (reference value: 4.8 %); assay type: functional
[13] = target: T1, Tyrosine-protein kinase BTK; assay: Inhibition of NanoLuc fused BTK (unknown origin) transiently transfected in HEK293 cells incubated for 1 hr by NanoBRET assay; assay type: cell-based
TMD8 [14] = assay: Induction of pyroptosis in human TMD8 cells assessed as upregulation of TLR4 gene expression at 1 uM incubated for 8 hrs by RNA-sequencing analysis; assay type: functional, cell-based; in short: as §1
TMD8 [15] = assay: Induction of apoptosis in human TMD8 cells assessed as late apoptotic cells at 100 nM incubated for 72 hrs by Annexin-V/PI staining based flow cytometry (reference value: 25.4 %); assay type: functional
TMD8 [16] = assay: Induction of necroptosis in human TMD8 cells assessed as upregulation of TLR4 gene expression at 1 uM incubated for 8 hrs by RNA-sequencing analysis; assay type: functional, cell-based; in short: as §1
TMD8 [17] = assay: Induction of necroptosis in human TMD8 cells assessed as upregulation of TNFSF10 gene expression at 1 uM incubated for 8 hrs by RNA-sequencing analysis; assay type: functional, cell-based; in short: as §1
TMD8 [18] = assay: Induction of necroptosis in human TMD8 cells assessed as upregulation of TRPM7 gene expression at 1 uM incubated for 8 hrs by RNA-sequencing analysis; assay type: functional, cell-based; in short: as §1
TMD8 [19] = assay: Induction of apoptosis in human TMD8 cells assessed as early apoptotic cells at 1000 nM incubated for 72 hrs by Annexin-V/PI staining based flow cytometry (reference value: 4.8 %); assay type: functional
TMD8 [20] = assay: Induction of apoptosis in human TMD8 cells assessed as necrotic cells at 10 nM incubated for 72 hrs by Annexin-V/PI staining based flow cytometry (reference value: 3 %); assay type: functional
[21] = target: T1, Tyrosine-protein kinase BTK; assay: Inhibition of BTK in anti-IgM induced human OCILY7 cells assessed as increase in calcium flux at 250 nM incubated for […] followed by anti-IgM and Pluronic F127 stimulation measured after […] by Fluo-3 AM based flow cytometry; assay type: cell-based; conditions: time 5.0 hrs
TMD8 [22] = assay: Induction of apoptosis in human TMD8 cells assessed as necrotic cells at 100 nM incubated for 72 hrs by Annexin-V/PI staining based flow cytometry (reference value: 3 %); assay type: functional
TMD8 [23] = assay: Induction of pyroptosis in human TMD8 cells assessed as upregulation of NLRP7 gene expression at 1 uM incubated for 8 hrs by RNA-sequencing analysis; assay type: functional, cell-based; in short: as §1
[24] = GSH reactivity in PBS buffer at pH 7.4 assessed as pseudo-first order rate constant incubated upto 6 hrs at 20 degreeC by LC-MS analysis; assay type: physicochemical; conditions: pH 7.4, 6 h
In short: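 Compound at 100 μM with 1 mM GSH (10 equiv) in PBS pH 7.4, containing 100 μM 4-hydroxybenzoic acid as internal standard and 5% v/v DMSO, held at 20 °C. LC-MS traces taken every 10 min. Normalized integrals plotted against time to give a pseudo-first-order rate constant. Run in triplicate.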

TMD8 [25] = assay: Induction of pyroptosis in human TMD8 cells assessed as upregulation of TLR8 gene expression at 1 uM incubated for 8 hrs by RNA-sequencing analysis; assay type: functional, cell-based; in short: as §1
TMD8 [26] = assay: Induction of apoptosis in human TMD8 cells assessed as late apoptotic cells at 10 nM incubated for 72 hrs by Annexin-V/PI staining based flow cytometry (reference value: 25.4 %); assay type: functional
TMD8 [27] = assay: Induction of apoptosis in human TMD8 cells assessed as viable cells at 1000 nM incubated for 72 hrs by Annexin-V/PI staining based flow cytometry (reference value: 66 %); assay type: functional; conditions: read-out: Activity
[28] = target: T1, Tyrosine-protein kinase BTK; conditions: OCILY7, dose 500.0 nM, time 1.0 hrs; remark: listed apart in the source
[29] = target: T1, Tyrosine-protein kinase BTK; assay: Covalent inhibition of full-length BTK (unknown origin) expressed in Escherichia coli BL21 (DE3) at 100 nM incubated for 1 hr in presence of ATP by ADP-Glo kinase assay relative to control
[30] = Stability in human plasma assessed as parent compound remaining incubated for 3 hrs by UPLC-MS analysis; assay type: ADME, cell-free; conditions: read-out: Stability
TMD8 [31] = assay: Downregulation of NFKBID gene expression in human TMD8 cells at 1 uM incubated for 8 hrs by RNA-sequencing analysis; assay type: functional, cell-based
In short: (§2)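 TMD8 cells (RPMI-1640, 10% FBS, penicillin/streptomycin, 2 mM glutamine) exposed to compound or DMSO vehicle for 8 h; total RNA extracted for RNA-seq. Differential expression versus DMSO scored at FDR < 0.01 with log2 fold change beyond ±0.5.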

TMD8 [32] = assay: Downregulation of NR4A1 gene expression in human TMD8 cells at 1 uM incubated for 8 hrs by RNA-sequencing analysis; assay type: functional, cell-based; in short: as §2
TMD8 [33] = assay: Downregulation of IL-10 gene expression in human TMD8 cells at 1 uM incubated for 8 hrs by RNA-sequencing analysis; assay type: functional, cell-based; in short: as §2
TMD8 [34] = assay: Downregulation of EGR2 gene expression in human TMD8 cells at 1 uM incubated for 8 hrs by RNA-sequencing analysis; assay type: functional, cell-based; in short: as §2
TMD8 [35] = assay: Downregulation of LTA gene expression in human TMD8 cells at 1 uM incubated for 8 hrs by RNA-sequencing analysis; assay type: functional, cell-based; in short: as §2
TMD8 [36] = assay: Downregulation of CD83 gene expression in human TMD8 cells at 1 uM incubated for 8 hrs by RNA-sequencing analysis; assay type: functional, cell-based; in short: as §2
[37] = target: T1, Tyrosine-protein kinase BTK

T1 sequence (Q06187 whole entry): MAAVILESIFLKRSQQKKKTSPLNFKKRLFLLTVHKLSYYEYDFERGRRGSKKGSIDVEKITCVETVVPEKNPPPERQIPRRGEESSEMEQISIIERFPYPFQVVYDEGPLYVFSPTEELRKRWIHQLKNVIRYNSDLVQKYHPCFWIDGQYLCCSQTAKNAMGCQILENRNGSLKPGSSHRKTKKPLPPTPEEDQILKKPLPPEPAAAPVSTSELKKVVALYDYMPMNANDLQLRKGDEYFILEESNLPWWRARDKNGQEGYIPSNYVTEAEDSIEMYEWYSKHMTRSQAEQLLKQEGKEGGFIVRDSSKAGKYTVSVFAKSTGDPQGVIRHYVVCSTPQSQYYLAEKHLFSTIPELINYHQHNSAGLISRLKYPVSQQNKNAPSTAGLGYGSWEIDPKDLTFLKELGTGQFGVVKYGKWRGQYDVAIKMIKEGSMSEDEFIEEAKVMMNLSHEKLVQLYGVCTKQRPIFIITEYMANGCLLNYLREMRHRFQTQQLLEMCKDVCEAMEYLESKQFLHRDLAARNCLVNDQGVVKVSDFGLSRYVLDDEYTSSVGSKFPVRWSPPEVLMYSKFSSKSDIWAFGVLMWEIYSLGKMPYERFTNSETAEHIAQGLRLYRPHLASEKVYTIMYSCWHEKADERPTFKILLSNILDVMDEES
Sequence of Epidermal growth factor receptor (Homo sapiens), P00533 [G719C] (P00533 whole entry G719C): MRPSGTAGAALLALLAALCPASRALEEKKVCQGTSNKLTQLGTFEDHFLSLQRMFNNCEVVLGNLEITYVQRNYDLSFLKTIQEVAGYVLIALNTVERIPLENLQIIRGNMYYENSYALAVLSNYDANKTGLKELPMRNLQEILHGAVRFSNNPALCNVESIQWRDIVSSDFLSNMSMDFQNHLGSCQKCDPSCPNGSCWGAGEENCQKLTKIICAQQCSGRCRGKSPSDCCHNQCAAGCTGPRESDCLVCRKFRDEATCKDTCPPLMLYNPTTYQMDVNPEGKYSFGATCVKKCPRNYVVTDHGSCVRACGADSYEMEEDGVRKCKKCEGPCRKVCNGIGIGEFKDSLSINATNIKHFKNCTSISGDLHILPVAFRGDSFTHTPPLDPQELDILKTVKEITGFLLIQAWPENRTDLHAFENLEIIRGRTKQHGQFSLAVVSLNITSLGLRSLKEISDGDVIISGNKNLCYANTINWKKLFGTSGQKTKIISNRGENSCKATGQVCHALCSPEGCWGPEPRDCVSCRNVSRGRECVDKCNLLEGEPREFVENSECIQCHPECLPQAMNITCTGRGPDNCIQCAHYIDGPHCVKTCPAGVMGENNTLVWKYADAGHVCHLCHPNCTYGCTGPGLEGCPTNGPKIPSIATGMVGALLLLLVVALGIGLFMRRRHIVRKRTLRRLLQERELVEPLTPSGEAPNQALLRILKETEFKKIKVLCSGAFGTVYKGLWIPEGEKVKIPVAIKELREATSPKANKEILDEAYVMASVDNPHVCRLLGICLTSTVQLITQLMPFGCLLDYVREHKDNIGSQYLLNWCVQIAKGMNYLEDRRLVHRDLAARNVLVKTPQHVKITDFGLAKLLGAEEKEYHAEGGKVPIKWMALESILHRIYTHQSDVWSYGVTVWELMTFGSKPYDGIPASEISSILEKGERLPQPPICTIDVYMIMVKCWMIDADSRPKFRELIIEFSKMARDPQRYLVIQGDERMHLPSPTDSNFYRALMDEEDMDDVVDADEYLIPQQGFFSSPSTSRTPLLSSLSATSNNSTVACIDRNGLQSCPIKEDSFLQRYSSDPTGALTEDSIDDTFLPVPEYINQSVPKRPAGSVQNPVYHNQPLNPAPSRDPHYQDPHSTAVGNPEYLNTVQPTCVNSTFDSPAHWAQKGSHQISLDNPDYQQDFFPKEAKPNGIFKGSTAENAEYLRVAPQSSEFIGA
Sequence of Epidermal growth factor receptor (Homo sapiens), P00533 [T790M] (P00533 whole entry T790M): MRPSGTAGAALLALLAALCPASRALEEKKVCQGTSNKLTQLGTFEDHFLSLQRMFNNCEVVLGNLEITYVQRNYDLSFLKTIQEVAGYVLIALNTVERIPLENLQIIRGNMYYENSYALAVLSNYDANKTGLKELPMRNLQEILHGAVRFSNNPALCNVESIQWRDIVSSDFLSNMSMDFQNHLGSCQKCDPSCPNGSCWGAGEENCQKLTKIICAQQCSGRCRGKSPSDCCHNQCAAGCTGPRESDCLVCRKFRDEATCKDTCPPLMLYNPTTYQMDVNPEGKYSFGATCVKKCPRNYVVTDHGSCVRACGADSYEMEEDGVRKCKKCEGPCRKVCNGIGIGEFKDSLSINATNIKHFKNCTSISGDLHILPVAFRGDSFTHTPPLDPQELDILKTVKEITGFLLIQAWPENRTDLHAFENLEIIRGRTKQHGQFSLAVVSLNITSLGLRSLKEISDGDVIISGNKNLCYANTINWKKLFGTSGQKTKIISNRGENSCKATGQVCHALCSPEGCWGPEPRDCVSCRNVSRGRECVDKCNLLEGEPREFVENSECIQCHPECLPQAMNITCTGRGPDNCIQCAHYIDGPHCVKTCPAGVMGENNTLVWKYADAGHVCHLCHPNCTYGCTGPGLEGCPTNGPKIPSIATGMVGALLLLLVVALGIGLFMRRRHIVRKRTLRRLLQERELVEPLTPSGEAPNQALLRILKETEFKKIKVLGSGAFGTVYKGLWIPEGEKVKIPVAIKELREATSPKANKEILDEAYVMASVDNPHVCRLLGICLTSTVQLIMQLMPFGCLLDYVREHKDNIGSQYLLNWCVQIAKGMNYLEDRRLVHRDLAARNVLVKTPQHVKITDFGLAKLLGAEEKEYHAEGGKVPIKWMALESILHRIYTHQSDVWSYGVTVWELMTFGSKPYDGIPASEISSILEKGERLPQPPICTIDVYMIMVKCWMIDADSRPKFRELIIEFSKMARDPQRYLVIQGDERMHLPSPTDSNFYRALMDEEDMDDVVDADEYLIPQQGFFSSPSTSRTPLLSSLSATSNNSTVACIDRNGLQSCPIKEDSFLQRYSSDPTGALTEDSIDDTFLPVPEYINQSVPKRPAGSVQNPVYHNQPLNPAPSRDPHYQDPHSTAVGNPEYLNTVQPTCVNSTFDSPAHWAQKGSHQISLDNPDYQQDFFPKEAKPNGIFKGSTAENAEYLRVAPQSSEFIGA
Sequence of Epidermal growth factor receptor (Homo sapiens), P00533 [G719S] (P00533 whole entry G719S): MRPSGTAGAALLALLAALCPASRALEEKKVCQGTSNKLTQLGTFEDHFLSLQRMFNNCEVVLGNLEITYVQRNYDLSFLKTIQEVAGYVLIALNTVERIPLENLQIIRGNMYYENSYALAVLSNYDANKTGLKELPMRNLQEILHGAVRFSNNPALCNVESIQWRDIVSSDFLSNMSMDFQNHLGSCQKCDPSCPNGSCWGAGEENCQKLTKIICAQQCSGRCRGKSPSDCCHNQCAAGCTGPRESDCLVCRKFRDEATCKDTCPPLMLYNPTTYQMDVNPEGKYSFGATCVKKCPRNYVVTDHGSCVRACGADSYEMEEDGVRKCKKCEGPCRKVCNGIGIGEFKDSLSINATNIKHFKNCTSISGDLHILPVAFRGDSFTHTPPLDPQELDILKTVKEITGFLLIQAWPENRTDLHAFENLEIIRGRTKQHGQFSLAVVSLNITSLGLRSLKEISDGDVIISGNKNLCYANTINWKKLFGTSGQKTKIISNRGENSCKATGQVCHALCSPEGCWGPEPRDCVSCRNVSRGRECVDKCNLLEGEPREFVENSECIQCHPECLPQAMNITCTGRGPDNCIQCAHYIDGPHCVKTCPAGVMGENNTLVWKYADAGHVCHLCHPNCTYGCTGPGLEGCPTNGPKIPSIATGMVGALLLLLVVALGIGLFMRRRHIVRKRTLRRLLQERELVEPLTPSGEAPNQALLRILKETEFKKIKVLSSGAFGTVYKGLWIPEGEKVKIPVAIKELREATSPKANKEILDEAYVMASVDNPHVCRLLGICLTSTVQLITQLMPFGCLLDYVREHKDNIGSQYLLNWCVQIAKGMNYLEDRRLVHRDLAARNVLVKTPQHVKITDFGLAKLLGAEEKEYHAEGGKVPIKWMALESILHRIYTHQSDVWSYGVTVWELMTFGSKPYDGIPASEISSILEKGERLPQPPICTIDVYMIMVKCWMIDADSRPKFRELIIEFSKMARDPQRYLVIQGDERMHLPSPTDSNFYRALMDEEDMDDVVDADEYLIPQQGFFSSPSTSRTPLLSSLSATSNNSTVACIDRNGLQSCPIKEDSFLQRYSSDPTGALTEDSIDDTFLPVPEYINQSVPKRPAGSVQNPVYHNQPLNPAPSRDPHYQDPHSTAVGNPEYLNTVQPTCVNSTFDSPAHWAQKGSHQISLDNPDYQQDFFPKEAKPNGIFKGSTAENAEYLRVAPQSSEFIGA

Compound	inhibition [1]	inhibition [2]	inhibition [3]	inhibition [4]	inhibition [5]	inhibition [6]	inhibition [7]	inhibition [8]	inhibition [29] [%]	further results
COC(=O)c1cnc(S(C)(=O)=O)nc1N1CCC[C@H](n2nc(-c3ccc(Oc4ccccc4)cc3)c3c(N)ncnc32)C1	Active	Active	Active	Active	Active	inactive	inactive	inactive	–	–
CNC(=O)c1cnc(S(C)(=O)=O)nc1N1CCC[C@H](n2nc(-c3ccc(Oc4ccccc4)cc3)c3c(N)ncnc32)C1	Active	Active	Active	Active	Active	inactive	inactive	inactive	–	Activity (TMD8 [9]): 4.5%; Activity (TMD8 [10]): Active; Activity (TMD8 [11]): Active; Activity (TMD8 [12]): 3.4%; IC50 [13]: 0.6 nM; Activity (TMD8 [14]): Active; Activity (TMD8 [15]): 53%; Activity (TMD8 [16]): Active; Activity (TMD8 [17]): Active; Activity (TMD8 [18]): Active; Activity (TMD8 [19]): 14.5%; Activity (TMD8 [20]): 3.9%; inhibition [21]: Active; Activity (TMD8 [22]): 4.6%; Activity (TMD8 [23]): Active; K [24]: 47 10^-5/s; Activity (TMD8 [25]): Active; Activity (TMD8 [26]): 26.6%; viability at 1 µM (TMD8 [27]): 14.7%; inhibition [28]: inactive
CCCCS(=O)(=O)c1nccc(C(=O)N2CCC[C@H](n3nc(-c4ccc(Oc5ccccc5)cc4)c4c(N)ncnc43)C2)n1	–	–	–	–	–	–	–	–	40	–
CCCCS(=O)(=O)c1ncc(C(=O)N2CCC[C@H](n3nc(-c4ccc(Oc5ccccc5)cc4)c4c(N)ncnc43)C2)cn1	–	–	–	–	–	–	–	–	40	–
CCOC(=O)c1cnc(S(C)(=O)=O)nc1N1CCC[C@H](n2nc(-c3ccc(Oc4ccccc4)cc3)c3c(N)ncnc32)C1	Active	Active	Active	Active	Active	inactive	inactive	inactive	> 95	remaining at 3 h [30]: 22%
C=CC(=O)N1CCC[C@@H](n2nc(-c3ccc(Oc4ccccc4)cc3)c3c(N)ncnc32)C1	–	–	–	–	–	–	–	–	–	Activity (TMD8 [31]): Active; Activity (TMD8 [32]): Active; Activity (TMD8 [33]): Active; Activity (TMD8 [34]): Active; Activity (TMD8 [35]): Active; Activity (TMD8 [36]): Active
Nc1ncnc2c1c(-c1ccc(Oc3ccccc3)cc1)nn2[C@H]1CCCN(C(=O)c2cnc(S(=O)(=O)c3ccccc3)nc2)C1	–	–	–	–	–	–	–	–	40	–
Cc1cnc(S(C)(=O)=O)nc1N1CCC[C@H](n2nc(-c3ccc(Oc4ccccc4)cc3)c3c(N)ncnc32)C1	Active	Active	Active	Active	Active	inactive	inactive	inactive	–	inhibition [21]: Active; Kinact [37]: 0.007 s⁻¹; inhibition [28]: inactive
CS(=O)(=O)c1ncc(C(=O)N2CCC[C@H](n3nc(-c4ccc(Oc5ccccc5)cc4)c4c(N)ncnc43)C2)cn1	–	–	–	–	–	–	–	–	80	–
CS(=O)(=O)c1ncc(Cl)c(C(=O)N2CCC[C@H](n3nc(-c4ccc(Oc5ccccc5)cc4)c4c(N)ncnc43)C2)n1	–	–	–	–	–	–	–	–	80	–
CS(=O)(=O)c1nccc(C(=O)N2CCC[C@H](n3nc(-c4ccc(Oc5ccccc5)cc4)c4c(N)ncnc43)C2)n1	–	–	–	–	–	–	–	–	80	–
